Values after ≈ are worked out from the molar mass of the structure shown.
Columns and labels:
Type in all cases: functional
Haemophilus influenzae [1] = test: Antibacterial activity against beta-lactamase nonproducing ampicillin susceptible Haemophilus influenzae isolate by broth microdilution method
Method in brief: (§1)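 Clinical isolates were tested by broth microdilution in Haemophilus test medium following CLSI guidelines, with H. influenzae ATCC 49247 as the QC strain. β-Lactamase was detected by chromogenic nitrocefin test. ftsI was PCR-amplified and sequenced across nt 936–1640 (aa 327–540). Classes: BLNAS (no mechanism), BLNAR (ftsI substitutions), BLPAR (β-lactamase only), BLPACR (both). Agents tested were amoxicillin, amoxicillin-clavulanate (2:1), cefaclor, cefuroxime, cefotaxime and cefixime.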

Haemophilus influenzae [2] = test: Antibacterial activity against beta-lactamase producing amoxicillin-clavulanic acid-resistant Haemophilus influenzae isolate assessed as percent susceptible isolates by broth microdilution method
Method in brief: (§2)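 Broth microdilution in Haemophilus test medium per CLSI guidelines on clinical isolates, with H. influenzae ATCC 49247 as quality-control strain; β-lactamase production detected by nitrocefin chromogenic cephalosporin test; isolates classed by β-lactamase status and ftsI (PBP 3) sequencing of amino acids 327 to 540. Agents tested: amoxicillin, amoxicillin-clavulanic acid (2:1), cefaclor, cefuroxime, cefotaxime, cefixime.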

Haemophilus influenzae [3] = test: Antibacterial activity against beta-lactamase positive ampicillin resistant Haemophilus influenzae isolate assessed as percent susceptible isolates by broth microdilution method; method in brief: as §1
Haemophilus influenzae [4] = test: Antibacterial activity against Haemophilus influenzae group IIb isolates with ftsI gene mutation by broth microdilution method; method in brief: as §1
Haemophilus influenzae [5] = test: Antibacterial activity against Haemophilus influenzae group I isolates with ftsI gene mutation by broth microdilution method; method in brief: as §1
Haemophilus influenzae [6] = test: Antibacterial activity against beta-lactamase nonproducing ampicillin resistant Haemophilus influenzae isolate by broth microdilution method; method in brief: as §1
Haemophilus influenzae [7] = test: Antibacterial activity against beta-lactamase nonproducing ampicillin resistant Haemophilus influenzae isolate assessed as percent resistant isolates by broth microdilution method; method in brief: as §1
Haemophilus influenzae [8] = test: Antibacterial activity against beta-lactamase nonproducing ampicillin susceptible Haemophilus influenzae isolate assessed as percent susceptible isolates by broth microdilution method; method in brief: as §2
Haemophilus influenzae [9] = test: Antibacterial activity against beta-lactamase positive ampicillin resistant Haemophilus influenzae isolate by broth microdilution method; method in brief: as §1
Haemophilus influenzae [10] = test: Antibacterial activity against beta-lactamase nonproducing ampicillin resistant Haemophilus influenzae isolate assessed as percent susceptible isolates by broth microdilution method; method in brief: as §1
Haemophilus influenzae [11] = test: Antibacterial activity against beta-lactamase producing amoxicillin-clavulanic acid-resistant Haemophilus influenzae isolate by broth microdilution method; method in brief: as §1
Haemophilus influenzae [12] = test: Antibacterial activity against beta-lactamase positive ampicillin resistant Haemophilus influenzae isolate assessed as percent resistant isolates by broth microdilution method; method in brief: as §1
Haemophilus influenzae [13] = test: Antibacterial activity against beta-lactamase producing amoxicillin-clavulanic acid-resistant Haemophilus influenzae isolate assessed as percent resistant isolates by broth microdilution method; method in brief: as §1
Haemophilus influenzae [14] = test: Antibacterial activity against Haemophilus influenzae group IId isolates with ftsI gene mutation by broth microdilution method; method in brief: as §1
Haemophilus influenzae [15] = test: Antibacterial activity against Haemophilus influenzae group IIa isolates with ftsI gene mutation by broth microdilution method; method in brief: as §1
Haemophilus influenzae [16] = test: Antibacterial activity against Haemophilus influenzae group IIc isolates with ftsI gene mutation by broth microdilution method; method in brief: as §1
Haemophilus influenzae [17] = test: Antibacterial activity against Haemophilus influenzae group III-like isolates with ftsI gene mutation by broth microdilution method; method in brief: as §1
Haemophilus influenzae [18] = test: Antibacterial activity against beta-lactamase nonproducing ampicillin susceptible Haemophilus influenzae isolate assessed as percent resistant isolates by broth microdilution method; method in brief: as §1

SMILES	MIC50 (Haemophilus influenzae [1]) [µg/mL]	MIC90 (Haemophilus influenzae [1]) [µg/mL]	Activity (Haemophilus influenzae [2]) [%]	MIC50 (Haemophilus influenzae [4]) [µg/mL]	MIC50 (Haemophilus influenzae [5]) [µg/mL]	MIC90 (Haemophilus influenzae [5]) [µg/mL]	MIC50 (Haemophilus influenzae [6]) [µg/mL]	Activity (Haemophilus influenzae [7]) [%]	Activity (Haemophilus influenzae [8]) [%]	MIC90 (Haemophilus influenzae [9]) [µg/mL]	Activity (Haemophilus influenzae [10]) [%]	MIC50 (Haemophilus influenzae [11]) [µg/mL]	MIC90 (Haemophilus influenzae [11]) [µg/mL]	Activity (Haemophilus influenzae [12]) [%]	Activity (Haemophilus influenzae [13]) [%]	MIC50 (Haemophilus influenzae [14]) [µg/mL]	MIC90 (Haemophilus influenzae [14]) [µg/mL]	MIC50 (Haemophilus influenzae [15]) [µg/mL]	MIC50 (Haemophilus influenzae [16]) [µg/mL]	MIC50 (Haemophilus influenzae [17]) [µg/mL]	further results
N[C@@H](C(=O)N[C@@H]1C(=O)N2C(C(=O)O)=C(Cl)CS[C@H]12)c1ccccc1 [CEFACLOR ANHYDROUS]	2 (≈ 5.44 µM)	4 (≈ 10.9 µM)	75.7	4 (≈ 10.9 µM)	2 (≈ 5.44 µM)	8 (≈ 21.8 µM)	4 (≈ 10.9 µM)	12.1	100	8 (≈ 21.8 µM)	87.9	4	≥ 16	8.9	24.3	2 (≈ 5.44 µM)	8 (≈ 21.8 µM)	8 (≈ 21.8 µM)	8 (≈ 21.8 µM)	4 (≈ 10.9 µM)	Activity (Haemophilus influenzae [3]): 91.1%; MIC (Haemophilus influenzae [5]): 2 µg/mL (≈ 5.44 µM); MIC50 (Haemophilus influenzae [9]): 4 µg/mL (≈ 10.9 µM); Activity (Haemophilus influenzae [18]): 0%
CO/N=C(\C(=O)N[C@@H]1C(=O)N2C(C(=O)O)=C(COC(C)=O)CS[C@H]12)c1csc(N)n1 [CEFOTAXIME]	≤ 0.01	0.06 (≈ 0.132 µM)	100	0.06 (≈ 0.132 µM)	0.03 (≈ 0.0659 µM)	0.12 (≈ 0.263 µM)	0.06 (≈ 0.132 µM)	1	100	0.06 (≈ 0.132 µM)	99	0.03	0.06	0	0	0.03 (≈ 0.0659 µM)	0.12 (≈ 0.263 µM)	0.06 (≈ 0.132 µM)	0.06 (≈ 0.132 µM)	0.5 (≈ 1.1 µM)	MIC (Haemophilus influenzae [1]): ≤ 0.01 µg/mL; MIC90 (Haemophilus influenzae [4]): 0.12 µg/mL (≈ 0.263 µM); MIC90 (Haemophilus influenzae [6]): 0.25 µg/mL (≈ 0.549 µM); MIC90 (Haemophilus influenzae [15]): 0.25 µg/mL (≈ 0.549 µM); MIC90 (Haemophilus influenzae [16]): 0.12 µg/mL (≈ 0.263 µM); MIC90 (Haemophilus influenzae [17]): 4 µg/mL (≈ 8.78 µM); Activity (Haemophilus influenzae [18]): 0%
